Measurements as given in ChEMBL document CHEMBL4689842, “EUbOPEN Chemogenomics Library wave 1” (2021).

Columns and labels:
Format in all cases: toxicity, cell-based
U2OS [1] = assay: Multiplex assay against U2OS; conditions: human
Method in brief: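 At seeding, live cells were stained with Hoechst33342, BioTracker Green Microtubule Cytoskeleton Dye, MitoTracker Red and Annexin V Alexa Fluor 680. After compound addition they were imaged on a CQ1 microscope at 37°C and 5% CO2, and CellPathfinder machine-learning gating sorted them into Hoechst high-intensity objects or normal cells, with normal cells further split into healthy, pyknosed or fragmented nuclei and pyknosed cells into mitotic or apoptotic. Tubulin, mitochondrial-mass and membrane-permeability phenotypes are given as per cents of cells with healthy nuclei.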

Fibroblast = assay: Incucyte cell viability with human fibroblast; conditions: 10 µM, compound concentration 10 uM; note: filed as whole numbers so only -1 and 0 and 1 occur
HEK-293T = assay: Incucyte cell viability with HEK293T; conditions: human, 10 µM, compound concentration 10 uM; note: filed as whole numbers so only -1 and 0 and 1 occur
U2OS [2] = assay: Incucyte cell viability with U2OS; conditions: human, 10 µM, compound concentration 10 uM; note: filed as whole numbers so only -1 and 0 and 1 occur
[3] = 12 h, 1 µM, compound concentration 1 uM, replicate 1
[4] = 12 h, 1 µM, compound concentration 1 uM, replicate 2
[5] = 12 h, 10 µM, compound concentration 10 uM, replicate 1
[6] = 12 h, 10 µM, compound concentration 10 uM, replicate 2
[7] = 24 h, 1 µM, compound concentration 1 uM, replicate 1
[8] = 24 h, 1 µM, compound concentration 1 uM, replicate 2
[9] = 24 h, 10 µM, compound concentration 10 uM, replicate 1
[10] = 24 h, 10 µM, compound concentration 10 uM, replicate 2
[11] = 6 h, replicate number 1, timepoint 6 hours
[12] = 12 h, replicate number 1, timepoint 12 hours
[13] = 18 h, replicate number 1, timepoint 18 hours
[14] = 24 h, replicate number 1, timepoint 24 hours

Cl.Cl.NC1(c2ccc(-c3nc4ccn5c(=O)[nH]nc5c4cc3-c3ccccc3)cc2)CCC1
Population Apoptotic (%) (U2OS [1]; [3]): 53%
Population Fragmented Nuclei (%) (U2OS [1]; [3]): 11%
Population Healthy Nuclei (%) (U2OS [1]; [3]): 81%
Population Hoechst High Intensity Objects (%) (U2OS [1]; [3]): 1%
Population Membrane Permeable-Phenotype (%) (U2OS [1]; [3]): 20%
Population Mitochondria Different-Phenotype (%) (U2OS [1]; [3]): 13%
Population Mitotic Cells (%) (U2OS [1]; [3]): 46%
Population Normal (%) (U2OS [1]; [3]): 98%
Population Pyknosed Nuclei (%) (U2OS [1]; [3]): 6%
Population Tubulin-Different-Phenotype (%) (U2OS [1]; [3]): 14%
Total Cell Count (U2OS [1]; [3]): 154
Population Apoptotic (%) (U2OS [1]; [4]): 50%
Population Fragmented Nuclei (%) (U2OS [1]; [4]): 17%
Population Healthy Nuclei (%) (U2OS [1]; [4]): 77%
Population Hoechst High Intensity Objects (%) (U2OS [1]; [4]): 12%
Population Membrane Permeable-Phenotype (%) (U2OS [1]; [4]): 10%
Population Mitochondria Different-Phenotype (%) (U2OS [1]; [4]): 17%
Population Mitotic Cells (%) (U2OS [1]; [4]): 50%
Population Normal (%) (U2OS [1]; [4]): 87%
Population Pyknosed Nuclei (%) (U2OS [1]; [4]): 4%
Population Tubulin-Different-Phenotype (%) (U2OS [1]; [4]): 19%
Total Cell Count (U2OS [1]; [4]): 116
Population Apoptotic (%) (U2OS [1]; [5]): 22%
Population Fragmented Nuclei (%) (U2OS [1]; [5]): 16%
Population Healthy Nuclei (%) (U2OS [1]; [5]): 40%
Population Hoechst High Intensity Objects (%) (U2OS [1]; [5]): 9%
Population Membrane Permeable-Phenotype (%) (U2OS [1]; [5]): 28%
Population Mitochondria Different-Phenotype (%) (U2OS [1]; [5]): 53%
Population Mitotic Cells (%) (U2OS [1]; [5]): 77%
Population Normal (%) (U2OS [1]; [5]): 90%
Population Pyknosed Nuclei (%) (U2OS [1]; [5]): 42%
Population Tubulin-Different-Phenotype (%) (U2OS [1]; [5]): 70%
Total Cell Count (U2OS [1]; [5]): 190
Population Apoptotic (%) (U2OS [1]; [6]): 11%
Population Fragmented Nuclei (%) (U2OS [1]; [6]): 26%
Population Healthy Nuclei (%) (U2OS [1]; [6]): 42%
Population Hoechst High Intensity Objects (%) (U2OS [1]; [6]): 16%
Population Membrane Permeable-Phenotype (%) (U2OS [1]; [6]): 16%
Population Mitochondria Different-Phenotype (%) (U2OS [1]; [6]): 51%
Population Mitotic Cells (%) (U2OS [1]; [6]): 88%
Population Normal (%) (U2OS [1]; [6]): 83%
Population Pyknosed Nuclei (%) (U2OS [1]; [6]): 31%
Population Tubulin-Different-Phenotype (%) (U2OS [1]; [6]): 66%
Total Cell Count (U2OS [1]; [6]): 160
Population Apoptotic (%) (U2OS [1]; [7]): 50%
Population Fragmented Nuclei (%) (U2OS [1]; [7]): 9%
Population Healthy Nuclei (%) (U2OS [1]; [7]): 85%
Population Hoechst High Intensity Objects (%) (U2OS [1]; [7]): 1%
Population Membrane Permeable-Phenotype (%) (U2OS [1]; [7]): 14%
Population Mitochondria Different-Phenotype (%) (U2OS [1]; [7]): 11%
Population Mitotic Cells (%) (U2OS [1]; [7]): 50%
Population Normal (%) (U2OS [1]; [7]): 98%
Population Pyknosed Nuclei (%) (U2OS [1]; [7]): 5%
Population Tubulin-Different-Phenotype (%) (U2OS [1]; [7]): 17%
Total Cell Count (U2OS [1]; [7]): 140
Population Apoptotic (%) (U2OS [1]; [8]): 16%
Population Fragmented Nuclei (%) (U2OS [1]; [8]): 14%
Population Healthy Nuclei (%) (U2OS [1]; [8]): 81%
Population Hoechst High Intensity Objects (%) (U2OS [1]; [8]): 8%
Population Membrane Permeable-Phenotype (%) (U2OS [1]; [8]): 10%
Population Mitochondria Different-Phenotype (%) (U2OS [1]; [8]): 21%
Population Mitotic Cells (%) (U2OS [1]; [8]): 83%
Population Normal (%) (U2OS [1]; [8]): 91%
Population Pyknosed Nuclei (%) (U2OS [1]; [8]): 3%
Population Tubulin-Different-Phenotype (%) (U2OS [1]; [8]): 19%
Total Cell Count (U2OS [1]; [8]): 103
Population Apoptotic (%) (U2OS [1]; [9]): 36%
Population Fragmented Nuclei (%) (U2OS [1]; [9]): 8%
Population Healthy Nuclei (%) (U2OS [1]; [9]): 27%
Population Hoechst High Intensity Objects (%) (U2OS [1]; [9]): 19%
Population Membrane Permeable-Phenotype (%) (U2OS [1]; [9]): 19%
Population Mitochondria Different-Phenotype (%) (U2OS [1]; [9]): 68%
Population Mitotic Cells (%) (U2OS [1]; [9]): 64%
Population Normal (%) (U2OS [1]; [9]): 80%
Population Pyknosed Nuclei (%) (U2OS [1]; [9]): 64%
Population Tubulin-Different-Phenotype (%) (U2OS [1]; [9]): 55%
Total Cell Count (U2OS [1]; [9]): 268
Population Apoptotic (%) (U2OS [1]; [10]): 29%
Population Fragmented Nuclei (%) (U2OS [1]; [10]): 18%
Population Healthy Nuclei (%) (U2OS [1]; [10]): 23%
Population Hoechst High Intensity Objects (%) (U2OS [1]; [10]): 21%
Population Membrane Permeable-Phenotype (%) (U2OS [1]; [10]): 11%
Population Mitochondria Different-Phenotype (%) (U2OS [1]; [10]): 57%
Population Mitotic Cells (%) (U2OS [1]; [10]): 70%
Population Normal (%) (U2OS [1]; [10]): 78%
Population Pyknosed Nuclei (%) (U2OS [1]; [10]): 58%
Population Tubulin-Different-Phenotype (%) (U2OS [1]; [10]): 48%
Total Cell Count (U2OS [1]; [10]): 181
Growth Rate (Fibroblast; [11]): 0
Growth Rate (Fibroblast; [12]): 0
Growth Rate (Fibroblast; [13]): 0
Growth Rate (Fibroblast; [14]): 0
Growth Rate (HEK-293T; [11]): 0
Growth Rate (HEK-293T; [12]): 0
Growth Rate (HEK-293T; [13]): 0
Growth Rate (HEK-293T; [14]): 0
Growth Rate (U2OS [2]; 0 h, replicate number 1, timepoint 0 hours): 0
Growth Rate (U2OS [2]; [11]): 1
Growth Rate (U2OS [2]; [12]): 1
Growth Rate (U2OS [2]; [13]): 1
Growth Rate (U2OS [2]; [14]): 1
